Source: PubChem
LYPLA2 inh: LYPLA2 (human) inhibition in PME1 counter-screen | recombinant LYPLA2, FP-Rh probe fluorescence polarization | hit rate 0.38% among 320,000 | inhibition, % at 5.9 µM | AID 2177;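 active = inhibition above the screen-wide mean plus 3 SD, limit set per campaign, cut at about 26% in these data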;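 note: 0% = LYPLA2 with DMSO and 100% = wells lacking LYPLA2 enzyme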
Fam108B counter: Fam108B inhibition, counter-screen for RBBP9 inhibitors; AID 1947; hit rate 0.33% among 300,000; inhibition, % at 9.51 µM; recombinant Fam108B, FP-Rh probe fluorescence polarization;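 active = inhibition above the screen mean inhibition plus 3 SD, computed separately per campaign, cut at about 18% in these data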;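 note: inhibitors lower polarization as less probe binds the enzyme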
PME-1 primary: blocks human protein phosphatase methylesterase 1; Q9Y570; recombinant PME-1, FP-Rh probe fluorescence polarization; inhibition, % at 5.9 µM; hit rate 0.53% among 320,000;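 active = inhibition above the campaign mean of all compounds plus 3 SD, cut at about 26% in these data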;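 note: competitive labeling of PME-1 active site by serine hydrolase directed probe; 0% = PME-1 with DMSO and 100% = wells lacking PME-1 enzyme; inhibitors block probe labeling so polarization falls and inhibition rises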
PAD4 FP inh: blocks human protein arginine deiminase 4; Q9UM07; inhibition, % at 6.36 µM; AID 485272; recombinant PAD4, RCA probe fluorescence polarization; hit rate 0.41% among 330,000;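 active = percent inhibition above a cutoff equal to the mean of all tested compounds plus 3 SD, cut at about 15% in these data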;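 note: 0% = PAD4 with RCA probe and DMSO and 100% = probe without PAD4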
RBBP9 inhibitor: human RBBP9 hydrolase inhibition; O75884; recombinant RBBP9, FP-Rh probe fluorescence polarization; inhibition, % at 7.94 µM; hit rate 0.2% among 220,000; AID 1515;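 active = inhibition above the campaign mean of all tested compounds plus 3 SD, cut at about 14% in these data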;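 note: plate controls were DMSO wells with RBBP9 for no effect and wells lacking RBBP9 protein for full effect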
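System: RBBP9 protein / Quantity: 2.5 µM RBBP9 dispensing solution, before mixing / Also added: Serine-hydrolase probe FP-Rh, 375 nM pre-mixing / Dosing: 7.94 µM single dose, 0.794% DMSO / Timing: enzyme-compound preincubation 30 min, then probe labeling 45 min, 25 °C / Signal: FP readout at 525/598 nm / Controls: DMSO-treated enzyme wells and wells lacking RBBP9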
LYPLA1 counter: blocks human lysophospholipase 1, a PME1 counter-screen; recombinant LYPLA1, FP-Rh probe fluorescence polarization; inhibition, % at 5.9 µM; hit rate 0.16% among 320,000;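 active = inhibition above the mean of all tested compounds plus 3 SD, set per campaign, cut at about 14% in these data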;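 note: inhibitors block serine hydrolase probe labeling of LYPLA1 so polarization falls; 0% = enzyme with DMSO and 100% = wells lacking LYPLA1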
PAD4 confirm: confirmation of human PAD4 inhibitors; shares compounds with PAD4 FP inh; recombinant PAD4, RCA probe fluorescence polarization; inhibition, % at 6.36 µM; hit rate 28% among 1,200;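 active = mean inhibition across replicates above the hit cutoff set by the earlier primary screen, cut at about 15% in these data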;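 note: inhibitors block active-site labeling by the probe so polarization falls; 0% = PAD4 with probe and DMSO and 100% = probe without PAD4 enzyme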
An asterisk follows results filed as active. This is a sample that favours compounds with a hit; in the whole collection about 1.3% have one here.

What do the screens show for `CC(=O)Nc1c2c(nn1-c1ccc(Cl)cc1)CSC2`?
LYPLA2 inh: 2; Fam108B counter: 9; PME-1 primary: -4; PAD4 FP inh: 2; LYPLA1 counter: -1

What do the screens show for `CCOC(=O)CC(/C(C)=N\O)c1ccccc1` (configuration not stated)?
LYPLA2 inh: 1; Fam108B counter: 5; PME-1 primary: 0; PAD4 FP inh: 21*; RBBP9 inhibitor: 3; LYPLA1 counter: -4; PAD4 confirm: -6

How did CC(C)Oc1cccc(C(=O)NC(=S)N2CCN(c3ccc(C(F)(F)F)cc3[N+](=O)[O-])CC2)c1 do in these assays?
LYPLA2 inh: 8; Fam108B counter: 3; PME-1 primary: 0; PAD4 FP inh: 0; RBBP9 inhibitor: -1; LYPLA1 counter: -8

How did CC(C)CCc1c(O)nc(SCC(=O)N2CCCCCC2)[nH]c1=O do in these assays?
LYPLA2 inh: -1; Fam108B counter: 2; PME-1 primary: -3; PAD4 FP inh: 16*; LYPLA1 counter: 0; PAD4 confirm: 3

Results for CC(=O)Nc1ccc(-n2nnnc2SCC(=O)NCc2cccs2)cc1 ?
LYPLA2 inh: 2; Fam108B counter: 0; PME-1 primary: -5; PAD4 FP inh: 2; RBBP9 inhibitor: 7; LYPLA1 counter: -4

How did CN(CCO)S(=O)(=O)c1ccc2c(c1)C(=NO)c1cc(S(=O)(=O)N(C)CCO)ccc1-2 do in these assays?
LYPLA2 inh: -35; Fam108B counter: -31; PME-1 primary: -19; PAD4 FP inh: 15*; RBBP9 inhibitor: -58; LYPLA1 counter: -14; PAD4 confirm: -8

What do the screens show for `CCCCCCN(C(=O)CCCCCN1C(=O)NC(c2ccc(Cl)cc2)C(C(=O)OCc2ccccc2)=C1C)C(C(=O)NCCCC)c1ccc(OCC(=O)OC)c(C(=O)OC)c1` (configuration not stated)?
RBBP9 inhibitor: -8

How did COc1ccc(Cl)cc1Nc1nc(C)nc2c1oc1ccccc12 do in these assays?
LYPLA2 inh: -2; Fam108B counter: -11; PME-1 primary: -1; PAD4 FP inh: 15*; LYPLA1 counter: 0; PAD4 confirm: -15

How did O=C(O)CCC(=O)c1ccc(-c2ccccc2)cc1 do in these assays?
LYPLA2 inh: -2; Fam108B counter: -3; PME-1 primary: -4; PAD4 FP inh: 172*; RBBP9 inhibitor: -9; LYPLA1 counter: 0; PAD4 confirm: 16*

How did COc1cccc(CSc2nnc(-c3ccncc3)n2N)c1 do in these assays?
LYPLA2 inh: 5; Fam108B counter: -1; PME-1 primary: -5; PAD4 FP inh: -4; LYPLA1 counter: 0

How did CC(C)(C)OC(=O)N[C@@H](Cc1c[nH]c2ccccc12)c1nnc(SCC(N)=O)o1 do in these assays?
LYPLA2 inh: 9; Fam108B counter: -2; PME-1 primary: 1; PAD4 FP inh: -2; RBBP9 inhibitor: -3; LYPLA1 counter: 3

What do the screens show for `O=C(NCc1ccccn1)Nc1ccccc1C(F)(F)F`?
LYPLA2 inh: 6; Fam108B counter: 5; PME-1 primary: -2; PAD4 FP inh: 35*; LYPLA1 counter: 1; PAD4 confirm: 6

What do the screens show for `CCOC(=O)C1=C(C)N=c2s/c(=C\c3ccc(OCC(=O)O)c(OC)c3)c(=O)n2C1c1ccc(OC)cc1` (configuration not stated)?
LYPLA2 inh: -2; Fam108B counter: -8; PME-1 primary: 3; PAD4 FP inh: 15*; LYPLA1 counter: -4; PAD4 confirm: 3

What do the screens show for `O=C(c1ccc(Cl)c(S(=O)(=O)N2CCOCC2)c1)N1CCCC1`?
LYPLA2 inh: -4; Fam108B counter: 0; PME-1 primary: -5; PAD4 FP inh: 16*; LYPLA1 counter: -3; PAD4 confirm: 1

Results for CCCCn1c(-c2ccccc2)cnc1SCC(=O)NCCc1ccc(OC)c(OC)c1 ?
LYPLA2 inh: 3; Fam108B counter: 7; PME-1 primary: -1; PAD4 FP inh: 2; RBBP9 inhibitor: -6; LYPLA1 counter: 0
